The text below walks through data of ChEMBL document CHEMBL1145328, “Synthesis, crystal structure, structure-activity relationships, and antiviral activity of a potent SARS coronavirus 3CL protease inhibitor” (J Med Chem, 2006).

Series [1] has as its system MRC5. The experiment in a line: Cytotoxicity against MRC5 cells infected with human coronavirus 229E. It counts as functional, cell-based.
For series [2], the target named is Replicase polyprotein 1a (Severe acute respiratory syndrome-related coronavirus, UniProt P0C6U8). The series can be described thus: Inhibition of SARS coronavirus 3CL protease. Summed up:
(§1)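 SARS 3CLpro (75 nM) or 229E 3CLpro (75 nM), recombinant, expressed as GST fusion in E. coli BL21(DE3)pLysS and released with factor Xa. Enzyme preincubated with compound 20 min at 25 °C. Reaction in Tris-HCl pH 7.5, NaCl, EDTA, DTT and BSA, 30 min at 25 °C, stopped with TFA. Conversion measured by reverse-phase HPLC peak areas. Ki by Cheng–Prusoff.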

The test system of series [3] is Human coronavirus 229E. The series can be described thus: Inhibition of human coronavirus 229E 3CL protease. It counts as functional. Summed up: as §1
The nature of series [4]: Stability in human plasma after 30 mins. The series is classed as ADME, cell-free. The note with it: read-out: Stability. The gist of the method: (§2)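 Human, mouse or rat plasma was prewarmed 5 min at 37 °C. Compound was added from a 100 µM stock in 1% DMSO to give 90% plasma. Samples were shaken at 37 °C for 0, 30 or 120 min, then quenched in acetonitrile with internal standard and centrifuged. Supernatant was diluted and analysed by LC/MS. Result is % of initial remaining.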

Series [5] can be described thus: Stability in mouse plasma after 30 mins. To be noted: read-out: Stability. It counts as ADME. The gist of the method:
as §2

A short description of series [6]: Stability in rat plasma after 30 mins. It counts as ADME, cell-free. The note with it: read-out: Stability. Summed up: as §2
Series [7] has as its system SARS-CoV. The series can be described thus: Antiviral activity against SARS coronavirus in VeroE6 cells assessed as reduction in viral load at 5 uM. The series is classed as functional, Severe acute respiratory syndrome-related coronavirus.
Series [8] can be described thus: Stability in mouse plasma after 120 mins. It counts as ADME. The note with it: read-out: Stability. Summed up:
as §2

In series [9] the test system is SARS-CoV. The series can be described thus: Antiviral activity against SARS coronavirus in VeroE6 cells assessed as reduction in viral load. The series is classed as functional, Severe acute respiratory syndrome-related coronavirus.
Series [10] in a line: Stability in human plasma after 120 mins. It counts as ADME, cell-free. To be noted: read-out: Stability. The gist of the method: as §2
Series [11] has as its system MRC5. The experiment in a line: Antiviral activity against human coronavirus 229E in MRC5 cells assessed as reduction in viral load at 1.25 uM. It counts as functional. The gist of the method: (§3)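 HCoV 229E (ATCC VR-740) stocks were grown in MRC-5 cells. MRC-5 cells were preabsorbed with 40 pfu/well virus for 1 h, then unabsorbed virus was removed and serially diluted compound added. Supernatants were harvested and TCID50 titred on fresh MRC-5 cells. Titre is given as log TCID50/mL.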

For series [12], the system named is SARS-CoV. The experiment in a line: Antiviral activity against SARS coronavirus in VeroE6 cells assessed as reduction in viral load at 2.5 uM. It counts as functional, Severe acute respiratory syndrome-related coronavirus.
The species named for series [13] is Mus musculus. The experiment in a line: Stability in mouse plasma. The series is classed as ADME. Summed up: as §2
For series [14], the system named is MRC5. The experiment in a line: Protection of MRC5 cells infected with human coronavirus 229E at 1 uM. It counts as functional, cell-based. Summed up:
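MRC-5 cells at 90% confluence were infected for 1 h with 10-fold serial dilutions of HCoV 229E stock. Unabsorbed virus was removed and cells overlaid with 0.3% agarose. Compound was present in the medium for 4 days. Cells were then fixed with 10% formalin and stained with 0.5% crystal violet to see plaques.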

Series [15] relates to SARS-CoV. The series can be described thus: Antiviral activity against SARS coronavirus in VeroE6 cells assessed as reduction in viral load at 0.625 uM. It counts as functional, Severe acute respiratory syndrome-related coronavirus.
The test system of series [16] is MRC5. The experiment in a line: Antiviral activity against human coronavirus 229E in MRC5 cells assessed as reduction in viral load at 2.5 uM. It counts as functional. The gist of the method: as §3
Series [17] concerns Plasma. The experiment in a line: Stability in rat plasma. The series is classed as ADME, cell-free. Summed up: as §2
Series [18] in a line: Stability in rat plasma after 120 mins. The note with it: read-out: Stability. It counts as ADME, cell-free. The gist of the method: as §2
Series [19] deals with SARS-CoV. The experiment in a line: Antiviral activity against SARS coronavirus in VeroE6 cells assessed as reduction in viral load at 1.25 uM. It counts as functional, Severe acute respiratory syndrome-related coronavirus.
For series [20], the system named is MRC5. The experiment in a line: Antiviral activity against human coronavirus 229E in MRC5 cells assessed as reduction in viral load. It counts as functional. Summed up:
as §3

Series [21] relates to Plasma. The experiment in a line: Stability in human plasma. The series is classed as ADME, cell-free. Summed up:
as §2

Series [22] has as its system Vero. The series can be described thus: Cytotoxicity against VeroE6 cells infected with SARS coronavirus. The series is classed as functional, cell-based. To be noted: Chlorocebus sabaeus.
Series [23] has as its system SARS-CoV. The series can be described thus: Antiviral activity against SARS coronavirus in VeroE6 cells assessed as reduction in viral load at 10 uM. The series is classed as functional, Severe acute respiratory syndrome-related coronavirus.
The test system of series [24] is MRC5. The experiment in a line: Antiviral activity against human coronavirus 229E in MRC5 cells assessed as reduction in viral load at 5 uM. It counts as functional. The gist of the method: as §3
Series [25] relates to MRC5. The experiment in a line: Antiviral activity against human coronavirus 229E in MRC5 cells assessed as reduction in viral load at 0.625 uM. The series is classed as functional. The gist of the method: as §3

Activity calls are given as the source filed them. The rule behind the calls is not given here. Some results are limits rather than exact numbers.

Regarding `CCOC(=O)/C=C/[C@H](C[C@@H]1CCNC1=O)NC(=O)[C@H](Cc1ccccc1)NC(=O)[C@@H](NC(=O)OCc1ccccc1)C(C)C`, the IC50 (usually the point on the concentration scale where inhibition reaches its midpoint) in series [1] was 13200 nM. The affinity in [2] corresponds to a Ki of 2260 nM.
With `CCOC(=O)/C=C/[C@H](C[C@@H]1CCNC1=O)NC(=O)[C@H](Cc1ccc(F)cc1)NC(=O)[C@@H](NC(=O)c1cc(C)on1)C(C)C`, in series [1], the IC50 was more than 20000 nM. The Ki in series [2] and in series [3] was more than 10000 nM in each case.
In series [1], `CCOC(=O)/C=C/[C@H](C[C@@H]1CCNC1=O)NC(=O)[C@H](CC(C)C)NC(=O)[C@@H](NC(=O)OCc1ccccc1)C(C)OC(C)(C)C` (some centres undefined) came in with an IC50 of 880 nM. In addition, the Ki (usually a dissociation constant, usually derived from enzyme kinetics or from competition with a known ligand) in [2] came to 58 nM.
For `CCOC(=O)/C=C/[C@H](C[C@@H]1CCNC1=O)NC(=O)[C@H](CC(C)C)NC(=O)[C@@H](NC(=O)OCc1ccccc1)C(C)C` the same measures were 9100 nM and 660 nM.
For the molecule `CC(OC(C)(C)C)[C@H](NC(=O)OCc1ccccc1)C(=O)N[C@@H](CC1CCCCC1)C(=O)N[C@H](C=O)C[C@@H]1CCNC1=O` (some centres undefined), the results for the remaining at 0.5 h in series [4], in series [5] and in [6] were 81%, 84% and 70%, respectively. The “log10 TCID50” value in series [7] worked out at 2; in series [9] it was 6.7; in [11] it was 1.3; in [12], 5; in series [15], 6.4; in [16], 1.3. Moreover, the “log10 TCID50” value is 6 in series [19]; 6.51 in series [20]; 2 in series [23]; 1.3 in [24]; 3 in series [25]. Moreover, the remaining at 2 h in series [8] came to 71%; in [10] it was 83%; in [18], 73%. Further, the Stability in series [13], in series [17] and in series [21] was 100% each time. Also, the result in series [14] was Active. Further, the results for the IC50 in series [1] and in [22] were 140 nM and 600 nM, respectively. The Ki turned out to be 53 nM in [2] and 68 nM in series [3].
